Tests used:
[1] = folding enthalpy; higher = less favourable; fluorescence melt of hairpins on a sequencing array, two-state fit; conditions: sodium 0.088 M
Procedure, shortened: (§1)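 On a sequenced MiSeq flow cell, library hairpins with annealed Cy3 and quencher oligos were imaged for Cy3 fluorescence in 2.5 °C steps up to 60 °C, in 50 mM Na-HEPES pH 8.0, 25 mM NaCl. Normalisation used pre-quench Cy3 and control constructs. Bootstrapped two-state fits gave melting temperature and folding enthalpy, combined by inverse variance across four replicates and with fitted temperatures raised by 9.35 °C to match UV melts.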

[2] = melting temperature; fluorescence melt of hairpins on a sequencing array, two-state fit, raised by 9.35 °C to match UV melts; conditions: sodium 0.088 M
Procedure, shortened: as §1

GTAATTCGAAAGAAGTAC (((.(((....))).)))
folding enthalpy [1]: -25 kcal/mol
Tm [2]: 42.3 °C

GCGTGGAGACGC ((((....))))
folding enthalpy [1]: -18.2 kcal/mol
Tm [2]: 55.6 °C

GAAACGCGAAAGCGATTC (((.(((....))).)))
folding enthalpy [1]: -28.3 kcal/mol
Tm [2]: 50.8 °C

GGGCAGCGAAAGCTACCC (((.(((....))).)))
folding enthalpy [1]: -31.2 kcal/mol
Tm [2]: 57.1 °C

GTCCCCGAAAGGGCAGAC ((((((....)))..)))
folding enthalpy [1]: -13 kcal/mol
Tm [2]: 36.7 °C

GCTTAGCGAAAGCGAAGC ((((.((....)).))))
folding enthalpy [1]: -22.4 kcal/mol
Tm [2]: 60.8 °C

GTTAACGAAAGTTAAAC ((((((....))).)))
folding enthalpy [1]: -16.7 kcal/mol
Tm [2]: 36 °C

GGGCCTGGAAACGGGCTC (.(((.(....).))).)
folding enthalpy [1]: -24 kcal/mol
Tm [2]: 50.2 °C

GGCAGCGAAAGCTTCGCC ((((((....)))..)))
folding enthalpy [1]: -17.4 kcal/mol
Tm [2]: 49.1 °C

GTGTGTACGAAAGTACAC (((..(((....))))))
folding enthalpy [1]: -14.8 kcal/mol
Tm [2]: 64.2 °C

GGTTCGCGAAAGCGCACC (((.(((....))).)))
folding enthalpy [1]: -29.5 kcal/mol
Tm [2]: 55.4 °C

GCGATCGAAAGATCTCGC ((((((....)))..)))
folding enthalpy [1]: -20.2 kcal/mol
Tm [2]: 44.1 °C

GGGATAGAAATATCCC ((((((....))))))
folding enthalpy [1]: -30.3 kcal/mol
Tm [2]: 51.1 °C

GCCCGGCGAAAGCGGTGC ((.(.((....)).).))
folding enthalpy [1]: -15.6 kcal/mol
Tm [2]: 56.5 °C

GCGTGGGTACGC ((((....))))
folding enthalpy [1]: -23.9 kcal/mol
Tm [2]: 53.9 °C

GGTGAACGAAAGTTACC (((.(((....))))))
folding enthalpy [1]: -23.4 kcal/mol
Tm [2]: 40.6 °C

GCGAGAACTCGC ((((....))))
folding enthalpy [1]: -27.4 kcal/mol
Tm [2]: 54.9 °C

GATCCTGGAAAGGATC ((((((....))))))
folding enthalpy [1]: -35.6 kcal/mol
Tm [2]: 59.5 °C

GACATCGCGAAAGCGGTC (((..(((....))))))
folding enthalpy [1]: -11.6 kcal/mol
Tm [2]: 34.8 °C

GATCATTTTGATGATC ((((((....))))))
folding enthalpy [1]: -51.2 kcal/mol
Tm [2]: 49.5 °C

GTCGGCGAAAGCCAGAC ((((((....))).)))
folding enthalpy [1]: -16.4 kcal/mol
Tm [2]: 59.4 °C

GTGTTCGGAAACGAACAC (((((((....)))))))
folding enthalpy [1]: -36.3 kcal/mol
Tm [2]: 67.9 °C

GAGATAGCGAAAGCTCTC (((..(((....))))))
folding enthalpy [1]: -15.9 kcal/mol
Tm [2]: 40 °C

GCGAACTTCGC ((((...))))
folding enthalpy [1]: -17.3 kcal/mol
Tm [2]: 48.5 °C

GCAGAGCGAAAGCCCTGC ((((.((....)).))))
folding enthalpy [1]: -29.1 kcal/mol
Tm [2]: 63.2 °C

GCGCGACGAAAGTCCGC (((.(((....))))))
folding enthalpy [1]: -29 kcal/mol
Tm [2]: 66.8 °C

GGTGGAGGAAACTTCGCC ((.(.((....)).).))
folding enthalpy [1]: -28.2 kcal/mol
Tm [2]: 37.7 °C

GACGGACGAAAGTCGGTC (((.(((....))).)))
folding enthalpy [1]: -35.2 kcal/mol
Tm [2]: 58.1 °C

GCCACTGGAAACGGTGGC (((((.(....).)))))
folding enthalpy [1]: -50.6 kcal/mol
Tm [2]: 58.6 °C

GTGTCAACGAAAGTTCAC (((..(((....))))))
folding enthalpy [1]: -8.71 kcal/mol
Tm [2]: 29.8 °C

GGTCCGGGAAACCAGACC ((((.((....)).))))
folding enthalpy [1]: -28.6 kcal/mol
Tm [2]: 46.4 °C

GCAATCGAAAGATATGC ((((((....))).)))
folding enthalpy [1]: -21.1 kcal/mol
Tm [2]: 36.3 °C

GGGGCCGAAAGGCGACCC ((((((....)))..)))
folding enthalpy [1]: -15.9 kcal/mol
Tm [2]: 55.9 °C

GATCAAAACGTTGATC ((((((....))))))
folding enthalpy [1]: -28.1 kcal/mol
Tm [2]: 39.8 °C

GCTGAAGGAAACTTCGGC ((.((((....)))).))
folding enthalpy [1]: -49.4 kcal/mol
Tm [2]: 51.3 °C

CGTGCGGAAACGCACACG ((((((....)))..)))
folding enthalpy [1]: -8.09 kcal/mol
Tm [2]: 43.9 °C

GATCAAGCCCTTGATC ((((((....))))))
folding enthalpy [1]: -49.1 kcal/mol
Tm [2]: 49.4 °C

GATCTGTTGACAGATC ((((((....))))))
folding enthalpy [1]: -43.8 kcal/mol
Tm [2]: 53.1 °C

GCAGATGGAAACATCCGC ((.((((....)))).))
folding enthalpy [1]: -23.9 kcal/mol
Tm [2]: 42.5 °C

GTGGTGGGAAACCACCGC (.(((((....))))).)
folding enthalpy [1]: -29.4 kcal/mol
Tm [2]: 60.5 °C

GAGGGACGAAAGTCTCTC (((.(((....))).)))
folding enthalpy [1]: -32.4 kcal/mol
Tm [2]: 55.4 °C

GATCCTTTCAGGATC ((((((...))))))
folding enthalpy [1]: -41.3 kcal/mol
Tm [2]: 57.4 °C

GGAGCAGCGAAAGCTTCC (((..(((....))))))
folding enthalpy [1]: -13.8 kcal/mol
Tm [2]: 30.8 °C

GATCAGCCGCCTGATC ((((((....))))))
folding enthalpy [1]: -32.5 kcal/mol
Tm [2]: 50.5 °C

GATCCTCCCAAGGATC ((((((....))))))
folding enthalpy [1]: -43.1 kcal/mol
Tm [2]: 53.1 °C

GTGTCCGAAAGGAACCAC ((((((....)))..)))
folding enthalpy [1]: -12.6 kcal/mol
Tm [2]: 35.3 °C

Source: the array DNA melting data of Ke et al. (doi:10.1101/2024.01.08.574731)
